This is an account of results in PubChem BioAssay AID493050 (Broad Institute, 2011).

A word on the AC50: it is the concentration giving half of the maximal activity seen.

Several values for one entry are separate records, joined by “and”; a condition that tells them apart may be missing. Identical values can stand only once. Activity calls are given as the source filed them.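 Rule for the calls: active = viability falling with dose, half-maximal potency at or under ten times the top valid dose; inconclusive = flat partial loss of viability, or an unreliable curve fit; inactive = the rest, including a rising signal.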

System in the first assay: not listed separately
Kind of assay: DRD BJ cell killing, Ras synthetic lethality – DRD BJ fibroblasts, HRASV12, dry powder, set 2, dose response (AID 493050). To be noted: DRD (HRASV12 BJ) fibroblasts viability, Alamar Blue, 48 h; at 48 µM (top of the series). The procedure, abridged: (§1)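 Assay system: DRD BJ fibroblasts expressing SV40 ST, dn-p53, cyclin D1, CDK4mut, HRASV12; signal: Alamar Blue fluorescence, excitation 544 nm, emission 590 nm; incubation: 48 h compound treatment, ~16 h dye incubation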
Take `Cc1ccc(C(=O)N2CCN(C(c3ccccc3)c3ccccc3)CC2)c([N+](=O)[O-])c1`: the activity change, negative = viability loss was 15.7% (inactive).
Still for that read-out and setting: in the case of `CC(C)c1onc(C(=O)N2CCN(C(c3ccccc3)c3ccccc3)CC2)c1[N+](=O)[O-]` it was 4.37% (inactive).
Consider `Cc1onc(C(=O)N2CCN(C(c3ccccc3)c3ccccc3)CC2)c1N`, for which the activity change, negative = viability loss was 1.23% (inactive).
The same measure, in the same setting: to `Cc1onc(C(=O)N2CCN(C(c3ccncc3)c3ccncc3)CC2)c1[N+](=O)[O-]` belongs 1.3% (inactive).
Take `O=[N+]([O-])c1ccc(CN2CCN(C(c3ccccc3)c3ccccc3)CC2)o1`: the activity change, negative = viability loss was -0.32% (inactive).
On the same count and under the same terms, in the case of `Cc1onc(C(=O)N2CCN(C(c3ccccc3)c3ccccc3)CC2)c1NS(C)(=O)=O` it was 2.79% (inactive).
With `Cc1oc(C)c(C(=O)N2CCN(C(c3ccccc3)c3ccccc3)CC2)c1C`, the activity change, negative = viability loss was 11.7% (inactive).
The same measure, in the same setting: to `Cc1onc(C(=O)N2CCN(C(c3ccccc3)c3ccccc3)CC2)c1Br` belongs 8.89% (inactive); to `CC(=O)Nc1c(C(=O)N2CCN(C(c3ccccc3)c3ccccc3)CC2)noc1C`, 5.57% (inactive); to `O=C(c1noc2ccccc12)N1CCN(C(c2ccccc2)c2ccccc2)CC1`, 4.79% (inactive).
On the same count and under the same terms, in the case of `Cc1onc(C(=O)N2CCN(C(c3ccccn3)c3ccccn3)CC2)c1[N+](=O)[O-]` it was 3.35% (inactive); in that of `Cc1onc(C(=O)N2CCN(C(c3ccccc3)c3ccccc3)CC2)c1C`, 10.5% (inactive).

Still in this assay, the particulars now being: DRD (HRASV12 BJ) fibroblasts viability, Alamar Blue, 48 h; at 68 µM (top of the series).
As for `Cc1onc(C(=O)N2CCOCC2)c1[N+](=O)[O-]`, the activity change, negative = viability loss was 4.86% (inactive).
Same read-out and setting: to `COc1ccccc1N1CCN(C(=O)c2noc(C)c2[N+](=O)[O-])CC1` belongs 0.386% (inactive); to `Cc1cc(C(=O)N2CCN(Cc3ccccc3)CC2)no1`, -2.15% (inactive); to `Cc1onc(C(=O)NCc2ccc(F)cc2)c1[N+](=O)[O-]`, 0.881% (inactive).
Turning to `CCOC(=O)N1CCN(C(=O)c2noc(C)c2[N+](=O)[O-])CC1`, the activity change, negative = viability loss was 6.53% (inactive).

The subject of the next assay is DRD (HRASV12 BJ) fibroblasts viability, Alamar Blue, 48 h. The assay is described as above.
Conditions: not given
The procedure, abridged:
as §1
Turning to `O=C(c1ccc([N+](=O)[O-])o1)N1CCN(C(c2ccccc2)c2ccccc2)CC1`, the AC50 was 19.4 µM.
As to `O=C(c1ccc([N+](=O)[O-])o1)N1CCN(C(c2ccc(F)cc2)c2ccc(F)cc2)CC1`, the AC50 is 13.1 µM.
On the same count and under the same terms, in the case of `O=C(c1ccc([N+](=O)[O-])o1)N1CCCN(C(c2ccccc2)c2ccccc2)CC1` it was 46.5 µM; in that of `Cc1onc(C(=O)N2CCN(C(c3ccc(F)cc3)c3ccc(F)cc3)CC2)c1[N+](=O)[O-]`, 0.226 µM.
`Cc1onc(C(=O)N2CCN(C(c3ccccc3)c3ccccc3)CC2)c1[N+](=O)[O-]`: the concentration at half-maximal activity (AC50) was 4.75 µM and 1.71 µM.
Consider `Cc1onc(C(=O)N2CCCN(C(c3ccccc3)c3ccccc3)CC2)c1[N+](=O)[O-]`, for which the AC50 is 1.1 µM.
Same read-out and setting: in the case of `Cc1onc(C(=O)N2CCN(C(c3ccc(Cl)cc3)c3ccc(Cl)cc3)CC2)c1[N+](=O)[O-]` it was 0.107 µM; in that of `COc1ccc(C(c2ccc(OC)cc2)N2CCN(C(=O)c3ccc([N+](=O)[O-])o3)CC2)cc1`, 8.37 µM.
Regarding `COc1ccc(C(c2ccc(OC)cc2)N2CCN(C(=O)c3noc(C)c3[N+](=O)[O-])CC2)cc1`, the AC50 is 1.85 µM.
Turning to `Cc1onc(C(=O)NCCNC(c2ccccc2)c2ccccc2)c1[N+](=O)[O-]`, the AC50 was 16 µM.
In the case of `O=C(NCCNC(c1ccccc1)c1ccccc1)c1ccc([N+](=O)[O-])o1`, the AC50 is 8.27 µM.
Still for that read-out and setting: to `Cc1onc(C(=O)N2CCN(C(c3ccccc3)c3ccc(Cl)cc3)CC2)c1[N+](=O)[O-]` (centres undefined) belongs 0.21 µM.
